Only some compounds are listed: those with a hit (about 4% of all), similar ones and a draw of the others.
OX1R antag-1 = antagonists of human orexin 1 receptor (OX1R); inhibition, % at 6.6 µM; AID 485270, 2010; Orexin/Hypocretin receptor type 1 (Homo sapiens), O43613; 330,000 tested, 1.8% active; OX1R-expressing cells, FRET antagonist read-out; in the data active = inhibition mostly above about 38%, no sharp cut-off; inactive = mostly below about 40%;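 also: 0% = agonist challenge alone and 100% = reference antagonist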
Target sequence (O43613 whole entry, looked up): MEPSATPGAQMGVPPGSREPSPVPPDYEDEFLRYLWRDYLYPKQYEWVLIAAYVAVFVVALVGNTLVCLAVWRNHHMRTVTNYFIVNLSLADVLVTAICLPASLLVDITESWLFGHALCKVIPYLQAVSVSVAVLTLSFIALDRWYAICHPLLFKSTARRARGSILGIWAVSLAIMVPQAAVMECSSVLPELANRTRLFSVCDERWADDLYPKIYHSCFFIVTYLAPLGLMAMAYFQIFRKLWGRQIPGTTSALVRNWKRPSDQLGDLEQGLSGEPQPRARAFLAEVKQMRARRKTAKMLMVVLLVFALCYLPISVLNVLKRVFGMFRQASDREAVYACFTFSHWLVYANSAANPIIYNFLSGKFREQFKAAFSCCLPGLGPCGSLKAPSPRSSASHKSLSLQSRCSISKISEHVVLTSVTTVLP
TAAR1 antag = human TAAR1 antagonists, primary screen, Fluo-8 calcium fluorescence, CHO RD-HGA16 cells; antagonist; inhibition, % at 3 µM; 360,000 tested, 1.5% active; AID 624466, 2012;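 active = inhibition above a per-plate cutoff, the mean inhibition of test compounds on that plate plus 3 SD, cut at about 49% in these data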;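 also: 0% = DMSO plus EC80 beta-PEA response and 100% = DMSO alone without agonist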
Target sequence (Q96RJ0 whole entry, looked up): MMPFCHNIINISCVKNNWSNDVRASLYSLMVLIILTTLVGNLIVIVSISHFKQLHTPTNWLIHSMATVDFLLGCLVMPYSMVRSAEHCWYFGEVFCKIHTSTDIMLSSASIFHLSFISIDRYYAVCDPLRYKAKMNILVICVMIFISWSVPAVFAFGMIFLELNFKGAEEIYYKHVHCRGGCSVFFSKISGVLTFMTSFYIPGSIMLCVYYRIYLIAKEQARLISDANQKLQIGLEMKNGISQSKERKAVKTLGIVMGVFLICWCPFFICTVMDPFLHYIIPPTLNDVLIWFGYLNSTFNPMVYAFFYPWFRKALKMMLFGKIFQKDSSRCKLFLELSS
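Test system – hTAAR1-expressing CHO RD-HGA16 cells, Gα16-coupled · Reagent – β-PEA at EC80 concentration, post-compound challenge · Compound dosing – 3 µM, single point · Timing – 140 s kinetic read after compound, 140 s after agonist · Detection – Fluo-8 intracellular calcium dye fluorescence, real-time kinetic reads · Control set – DMSO and EC80 PEA controls · Repeats – n of 1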
CHO parental Ca = ATP-evoked calcium signal inhibitors, parental CHO, primary screen, counter-screen for OX1R antagonist project, cell-based, fluorescence, Fluo-8 calcium dye | parental CHO-K1, ATP-induced calcium, Fluo-8 fluorescence | inhibition, % at 5.6 µM | 330,000 tested, 0.63% active | AID 463079, 2010;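 active = inhibition above that plate's mean sample inhibition plus 3 SD, cut at about 26% in these data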;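 also: 0% = ATP-challenged DMSO wells and 100% = DMSO wells without ATP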
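Test system: parental CHO cells; detection: calcium-sensitive Fluo-8 fluorescence; evaluation: percent inhibition of calcium signal; also added: ATP as calcium-mobilizing challenge; repeats: one well per compound; control set: ATP-challenged DMSO wells low, unchallenged DMSO wells high; compound: single nominal dose of 5.6 µM per compound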
OX1R antag-2 = OX1R (HCRTR1) antagonists, primary screen, fluorescence, CHO/OX1R cells, Fluo-8 calcium, orexin A | inhibition, % at 5 µM | Fluo-8 calcium fluorescence | AID 434989, 2010 | 330,000 tested, 0.43% active;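 active = inhibition above its plate's threshold, mean inhibition of all tested compounds on the plate plus 3 SD, cut at about 37% in these data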;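 also: 0% = orexin A challenge wells and 100% = SB-334867-A antagonist wells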
TAAR1 agonist = human TAAR1 agonists, primary screen, Fluo-8 calcium fluorescence, CHO RD-HGA16 cells | 360,000 tested, 0.99% active | vehicle wells 0%, saturating PEA agonist 100% | activation, % at 3 µM;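 active = activation above the mean activation of all test compounds in the run plus 3 SD, cut at about 38% in these data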
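Assay system – CHO-derived RD-HGA16 cells with stable Gα16 and human TAAR1 · Compound dosing – one-point dosing at 3 µM (nominal) · Incubation – 17-24 h seeding, 75 min 37 °C dye, 30 min RT · Measured by – kinetic Fluo-8 calcium fluorescence · Control set – DMSO vehicle as 0%, PEA at EC100 as 100% · Repeats – single well for each compound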
Numbers without * were called inactive; . = no result given.

SMILES | OX1R antag-1 | TAAR1 antag | CHO parental Ca | OX1R antag-2 | TAAR1 agonist
CCCCNc1c(-c2ccc(SC(C)CC)c(OC)c2)nc2ccc(C)cn12 (stereo not given) | 67.8* | 86.8* | 44.4* | 41.8 | 9.1
Cc1ccc(S(=O)(=O)N(CC(=O)NCCSc2ccccn2)c2ccc(C)c(C)c2)cc1 | 18.6 | 6.8 | -36.5 | -26.1 | 5.0
CC(=O)N(C1=C(N)C(=O)c2ccccc2C1=O)C(C)C | 47.9* | 5.4 | -2.8 | -6.3 | 6.2
CCN(c1cccc(C)c1)S(=O)(=O)c1ccc2c3c(cccc13)C(=O)N2 | 38.6 | 54.0* | -19.3 | -19.7 | 9.9
CC(C)(C)OC(=O)N1CCCC(C(=O)Nc2cccc(C(=O)NC3CC3)c2)C1 (stereo not given) | . | -5.2 | . | . | 3.1
COC(=O)c1ccc(OCC(=O)c2ccccc2OC)cc1 | 45.3* | 8.5 | -32.4 | -22.0 | 18.6
Clc1cc(Cl)cc(CN2CCN(c3ncc(Cc4ccccc4)cn3)CC2)c1 | . | -40.4 | . | . | 0.3
c1ccc(C[C@H]2CNCCN2CC2CCCCC2)cc1 | 7.7 | 4.5 | -4.7 | -12.1 | 8.8
CCC(C)[C@H]1CNCCN1CCC12CC3CC(CC(C3)C1)C2 (stereo not given in full) | -2.2 | -1.7 | -11.5 | -18.7 | 16.0
Cc1ccc(NC(=O)CN(C)C(=O)c2cccc(S(=O)(=O)N3CCc4ccccc43)c2)cc1 | 13.2 | 14.0 | -10.0 | 4.3 | 12.3
CN(c1ccc(OCC(=O)NC2CCC(O)CC2)cc1)S(=O)(=O)c1ccc(Cl)cc1 (stereo not given) | 5.9 | 15.5 | -9.1 | -12.9 | 2.0
COc1ccccc1C(=O)NNC(=S)NC(=O)c1ccco1 | 27.7 | 24.2 | 30.6 | 49.7* | 40.0*
COc1cc(CNCc2ccccn2)ccc1OCc1ccc(Cl)cc1Cl | 16.1 | 16.2 | 8.7 | 0.2 | 45.0*
Cc1cc(/C=C2\SC(=S)NC2=O)cc(C)c1O | 45.7* | -8.1 | 2.5 | -4.2 | -1.1
O=C(NNc1ccc([N+](=O)[O-])cc1)c1ccco1 | 13.9 | -24.2 | 1.7 | -6.8 | 4.6
CCOc1ccc(N(CC(=O)Nc2c(C)n(C)n(-c3ccccc3)c2=O)S(=O)(=O)c2ccc(F)cc2)cc1 | . | -16.2 | . | . | 1.2
CCc1ccccc1NC(=O)Cn1nc(C(F)(F)F)c2c1CCC2 | 12.2 | -4.9 | 22.9 | -13.1 | 10.1
COCC(C)NC(=O)CSc1nc2ccccc2c(=O)n1CCc1ccc(S(N)(=O)=O)cc1 (stereo not given) | 0.2 | 54.3* | -9.8 | -14.9 | 12.6
N#C/C(=C\c1cc2c(cc1Br)OCO2)c1ccc(C(=O)O)cc1 | 15.7 | -19.9 | 100.0* | -11.8 | 3.1
CCCCOCCCNC(=O)C[C@H]1C[C@@]2(C(=O)OC)C(=C[C@H](C(C)C)O[C@@H]2C2CC2)N(Cc2ccccc2)C1=O | . | -9.2 | . | . | -1.3
Cc1cccc(N2CCN(C(=O)c3ccc(CS(=O)(=O)c4ccccc4C)o3)CC2C)c1 (stereo not given) | 3.8 | 50.4* | -0.7 | -17.6 | 14.1
FC(F)(F)c1cccc(-c2nc3nc(Cl)c(Cl)nc3[nH]2)c1 | 40.0* | . | 38.4* | -11.1 | .
COC(=O)c1c(C)oc2ccc(N(C(=O)c3ccncc3)S(=O)(=O)c3ccc(C)cc3C)cc12 | 23.0 | 13.6 | 38.3* | 34.7 | 1.5
COC(=O)[C@]12CCCCC=C1N(Cc1ccc3c(c1)OCO3)C(=O)[C@H](CC(=O)N1CCCC1)C2 | . | 53.6* | . | . | 14.2
N#CC1=C(N)Oc2cc(O)c(Cl)cc2C1c1ccccc1F (stereo not given) | 28.1 | 7.9 | 30.1* | 20.9 | 16.9
SMILES | OX1R antag-1 | TAAR1 antag | CHO parental Ca | OX1R antag-2 | TAAR1 agonist
COc1cccc(/C=C2\SC(=S)N(CCCC(=O)N3CCCCC3)C2=O)c1 | 21.9 | -12.5 | -23.6 | -26.5 | -1.1
CCNC(=O)NC(=O)c1csc([N+](=O)[O-])c1 | 40.2* | -20.7 | -14.0 | -10.5 | 0.7
COC(=O)C1=C(C)N(Cc2ccccc2C(F)(F)F)C(=NCc2ccc(OC)cc2)NC1c1ccc(Cl)cc1 (stereo not given) | . | 16.9 | . | . | 10.2
O=C(CCC(=O)Nc1ccccc1)NNC(=O)c1cccs1 | 15.4 | 6.1 | -0.2 | -12.4 | 39.5*
O=C(Nc1ccc(F)cc1F)Nc1ccc(F)cc1F | 14.9 | 7.1 | -3.8 | -23.7 | 6.1
COc1ccccc1CCNC(=O)C1CCC(=O)N(Cc2ccccc2OC)C1 (stereo not given) | 3.0 | -26.6 | -12.5 | -22.2 | 1.6
NC(=O)c1ccc(SCC(=O)OCC(=O)NC2CCCCCCC2)c([N+](=O)[O-])c1 | 29.9* | 32.0 | -17.2 | -16.8 | 4.3
Cc1csc(NC(=O)CSc2nnc(-c3ccoc3C)o2)n1 | 21.2 | -4.8 | -3.5 | -16.4 | 3.2
CSc1ccccc1C(=O)NCc1ccc(F)cc1 | 3.2 | 14.4 | -13.5 | -6.1 | -0.5
Cc1cc(C)n(CC(=O)N/N=C/c2cccs2)n1 | 3.4 | 0.9 | 1.2 | -16.4 | 9.9
CCOc1ccccc1N(CC(=O)NCCSc1ccccn1)S(=O)(=O)c1ccc(C)cc1 | 41.8* | 30.8 | -31.6 | -13.4 | 3.6
C/C(COc1ccccc1)=N\NC(=O)c1nnn(-c2nonc2N)c1CSc1ccccc1 | 60.2* | 3.0 | -2.1 | -2.7 | 2.8
O=C1c2cccnc2C(=O)N1c1cccc([N+](=O)[O-])c1 | 13.9 | -25.9 | -15.0 | -13.2 | 2.6
COc1ccc(C(=O)Nc2cccc(-c3csc(C)n3)c2)cc1S(=O)(=O)N1CCCC1 | 8.8 | 52.3* | -19.4 | -21.6 | 20.8
CC(C)(C)OC(=O)N(Cc1ccccc1)Cc1ccc(OCc2cccc(NC(=O)C3CC3)c2)cc1 | . | 52.6* | . | . | 2.0
COC(=O)c1c(-c2ccc(Br)cc2)csc1NC(=O)Cc1ccc(OC)c(OC)c1 | 19.0 | 42.3 | -15.2 | -13.9 | 8.2
C=CCOC(=O)C1=C[C@@H](c2ccc(C(F)(F)F)cc2)[C@H](CCCO)[C@@H](OCC)O1 | 40.9 | 6.0 | -16.0 | -45.9 | 6.8
C=CCN(Cc1nc(-c2ccc(OC)c(OC)c2)oc1C)C1CCS(=O)(=O)C1 (stereo not given) | 11.8 | 19.1 | 1.0 | -15.5 | 1.7
CCCc1cc2c(O)ccc(O)c2c(=O)o1 | . | -11.5 | . | . | -0.8
COc1cccc(CN2CCC2(C)C(=O)Nc2cnc3ccccc3c2)c1F (stereo not given) | . | 53.0* | . | . | 2.4
CCC(NC(=O)c1cc(COc2cncc(Cl)c2)on1)c1ccncc1 (stereo not given) | 6.8 | -23.1 | -12.3 | -12.8 | 5.5
CC(=O)c1ccc(OCCCOc2cccc3cccnc23)cc1 | . | 4.1 | . | . | 7.4
CC(C)NS(=O)(=O)c1ccc(Oc2ncc(C(F)(F)F)cc2Cl)cc1 | 7.7 | -24.5 | -19.9 | -16.4 | 28.3
